This is a sample that favours compounds with a hit; in the whole collection about 2.7% have one here.
PAFAH2 inh: PAFAH2 (human) inhibition. AID 492956. recombinant PAFAH2, FP-rhodamine activity probe, fluorescence polarization. Q99487. inhibition, % at 3.39 µM. 340,000 tested, 0.99% active;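 active = inhibition above the mean over all tested compounds plus 3 SD, cut at about 30% in these data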;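 also: inhibitors block probe labeling of enzyme so polarization drops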
PAFAH1B2 inh: PAFAH1B2 (human) inhibition; AID 492953; inhibition, % at 3.39 µM; 340,000 tested, 1.2% active; P68402; recombinant PAFAH1B2, FP-rhodamine activity probe, fluorescence polarization;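 active = inhibition above the mean of all tested compounds plus 3 SD, cut at about 24% in these data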
ASAP1 GAP inh: ASAP1 ArfGAP inhibition. ASAP1-stimulated ARF1 GTP hydrolysis, GDP FP detection. inhibition, % at 16.5 µM. 360,000 tested, 0.19% active. AID 624377; in the data active = inhibition above about 25%
ARFGAP1 inhibitor: inhibitors of rat ARFGAP1 | 360,000 tested, 0.26% active | inhibition, % at 16.5 µM | AID 651572 | Arfgap1-stimulated ARF1 GTP hydrolysis, GDP FP detection;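 active = inhibition above a per-plate limit, mean inhibition of low control wells plus 3 SD, cut at about 25% in these data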
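Assay system: purified rat His6-Arfgap1 residues 1-136 (GAP domain); Reagent: human Δ17 ARF1 bound to GTP; Dosing: 16.5 µM single point, 1.26% DMSO; Times: GTP hydrolysis reaction 2 h at 25 °C; Signal: FP, GDP Alexa 633 tracer displaced from anti-GDP antibody, 620/688 nm; Measure: % inhibition from polarization.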
pPAFAH FP inh: inhibitors of human plasma PAF acetylhydrolase (pPAFAH) | Q13093 | recombinant pPAFAH, FP-rhodamine probe fluorescence polarization | inhibition, % at 3.39 µM | 330,000 tested, 1.5% active | AID 463082;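 active = inhibition above the mean inhibition across the screen plus 3 SD, cut at about 25% in these data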;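 also: inhibitors block binding of the rhodamine activity-based probe so polarization drops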
Target sequence (Q13093 whole entry, looked up): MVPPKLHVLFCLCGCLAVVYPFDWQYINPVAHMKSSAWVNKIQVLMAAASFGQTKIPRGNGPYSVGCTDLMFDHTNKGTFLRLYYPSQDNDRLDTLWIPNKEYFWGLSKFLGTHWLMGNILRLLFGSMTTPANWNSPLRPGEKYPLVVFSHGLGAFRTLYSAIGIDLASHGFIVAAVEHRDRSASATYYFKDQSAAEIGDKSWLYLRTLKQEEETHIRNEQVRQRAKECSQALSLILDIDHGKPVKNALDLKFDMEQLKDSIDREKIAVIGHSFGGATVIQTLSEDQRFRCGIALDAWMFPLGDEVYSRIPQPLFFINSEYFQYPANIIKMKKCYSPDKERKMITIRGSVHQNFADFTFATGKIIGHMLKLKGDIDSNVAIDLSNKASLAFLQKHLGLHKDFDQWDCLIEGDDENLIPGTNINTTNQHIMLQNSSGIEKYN
PAFAH1B3 inh: PAFAH1B3 (human) inhibition; recombinant PAFAH1B3, FP-rhodamine probe, fluorescence polarization; 340,000 tested, 0.28% active; AID 492972; inhibition, % at 3.39 µM;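 active = inhibition above the screen-wide average of all tested compounds plus 3 SD, cut at about 25% in these data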
Target sequence (Q15102 whole entry, looked up): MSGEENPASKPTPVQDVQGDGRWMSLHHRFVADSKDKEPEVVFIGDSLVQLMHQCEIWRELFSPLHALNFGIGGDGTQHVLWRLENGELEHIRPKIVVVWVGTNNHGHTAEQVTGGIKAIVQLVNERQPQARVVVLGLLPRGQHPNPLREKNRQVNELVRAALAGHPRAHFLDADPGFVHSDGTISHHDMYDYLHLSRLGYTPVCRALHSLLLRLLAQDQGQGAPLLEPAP
PAFAH2 FP conf: PAFAH2 (human) inhibition, confirmed. 2,300 tested, 65% active. recombinant PAFAH2, FP-rhodamine activity probe, fluorescence polarization. shares compounds with PAFAH2 inh. inhibition, % at 3.39 µM;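 active = mean inhibition over three repeats above a set limit taken from the earlier primary screen, cut at about 30% in these data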;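 also: inhibitor blocks binding of rhodamine activity probe so polarization falls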
Numbers stand for hits; - = inactive; . = no result given.

SMILES | PAFAH2 inh | PAFAH1B2 inh | ASAP1 GAP inh | ARFGAP1 inhibitor | pPAFAH FP inh | PAFAH1B3 inh | PAFAH2 FP conf
Cc1ccccc1NC(=O)Cc1nc(-c2c[nH]c(C(=O)N3CCCC3)c2)cs1 | 40 | - | - | - | - | - | -
COc1ccc(OCC2CN(Cc3ccccc3)S(=O)(=O)CCO2)cc1 (stereo not drawn) | . | . | - | - | . | . | .
COc1ccc(/C=C(/NC(=O)c2ccccc2)C(=O)NCc2ccncc2)cc1 | - | - | - | - | - | - | .
O=C(COC(=O)C1CC1)Nc1ccc(Cl)cn1 | 31 | - | - | - | - | - | -
Cc1cccc(C)c1NC(=O)CN(c1c(C)cccc1C)S(C)(=O)=O | . | . | - | - | . | . | .
O=C(COC(=O)CC1CCCC1)Nc1ccc(Cl)cc1 | 80 | - | - | - | . | - | 74
O=C(COC(=O)/C=C/c1ccccc1)NC1CCCCC1 | 76 | - | - | - | - | - | 83
COC(=O)c1cc2c(c3c4ccccc4n(S(=O)(=O)c4ccc(OC)cc4)c13)C(=O)N(Cc1ccco1)C2 | . | . | - | - | . | . | .
Cc1cc(C)cc(C(O)c2ncc(-c3ccc4ccccc4c3)[nH]2)c1 (stereo not drawn) | . | . | - | - | . | . | .
CC1CCCCC1NC(=O)COC(=O)c1ccc2ncsc2c1 (stereo not drawn) | 84 | - | - | - | - | - | 78
CC(C)(C)c1nc[nH]c(=O)c1Br | 63 | - | - | - | - | - | 41
CCOC(=O)C1CCCN(CCC(=O)Nc2cc(C)ccc2C)C1 (stereo not drawn) | - | - | - | - | - | - | .
C[C@@H]1CN(c2ccc(N3CCNC[C@@H]3C)cc2C#N)CCN1Cc1ccccc1 | . | . | - | - | . | . | .
CCOc1ccc(NC(=O)COC(=O)CC2CCCCC2)cc1 | 45 | - | - | - | - | - | 41
Cc1snc(S(=O)(=O)/C(C#N)=N/Nc2cccc(C(F)(F)F)c2)c1C#N | - | - | . | . | - | - | .
Cc1nn(-c2ccccc2)c(C)c1/C=C/C(=O)OCC(=O)Nc1ncc(C(F)(F)F)cc1Cl | 45 | - | - | - | - | - | 35
CC(C(=O)NCCS(=O)(=O)c1ccc(Cl)cc1)S(=O)(=O)c1ccc(Cl)cc1 (stereo not drawn) | - | - | - | - | - | - | .
COc1cccc(C=C2SC(=S)N(Cc3ccco3)C2=O)c1OC | . | . | - | - | . | . | .
COc1ccc(NC(=O)c2ccc(-c3ccc([N+](=O)[O-])cc3)o2)cc1OC | - | - | - | - | - | - | .
Nc1nc2c(ncn2[C@@H]2O[C@H](CNS(=O)(=O)C3CC3)[C@@H](O)[C@H]2O)c(=O)[nH]1 | . | . | - | - | . | . | .
CN(C(=O)COC(=O)c1ccc2c(c1)OCCO2)C1CCCCC1 | 69 | - | - | - | . | - | 61
C=CS(=O)(=O)N[C@@H](CSSC[C@H](NS(=O)(=O)C=C)C(=O)OC)C(=O)OC | . | . | - | - | . | . | .
O=c1oc(-c2ccccc2Br)nc2ccccc12 | 56 | - | - | - | - | - | 31
CN(C)S(=O)(=O)c1ccc(Cl)c(NC(=O)COC(=O)c2ccc(O)cc2)c1 | 59 | - | - | - | - | - | 55
CC(C)Oc1ccc(C(=O)OCC(=O)c2ccc[nH]2)cc1 | 54 | - | - | - | - | - | 36
SMILES | PAFAH2 inh | PAFAH1B2 inh | ASAP1 GAP inh | ARFGAP1 inhibitor | pPAFAH FP inh | PAFAH1B3 inh | PAFAH2 FP conf
O=C(COC(=O)C1CC1)NCc1ccccc1Cl | 58 | - | - | - | - | - | 52
O=C(NCCN1CCCCC1)c1ccc(Oc2cc(Cl)cc(Cl)c2)o1 | . | . | - | - | - | . | .
O=[N+]([O-])c1ccc(O)c(C=Nc2cccc3ccccc23)c1 | - | - | - | - | - | - | .
COCc1[nH]nc2c1C(c1ccc3c(c1)OCO3)N(c1ccc(OC)cc1)C2=O (stereo not drawn) | . | . | - | - | . | . | .
COc1ccccc1CCn1cnc(-c2ccccc2F)c1CC(C)C | . | . | - | - | . | . | .
Cc1ccnn1-c1ccc(C(=O)OCC(=O)Nc2ccc(F)cc2)cc1 | 55 | - | - | - | . | - | 60
COC(=O)C1=C(C)N(Cc2ccc(Cl)cc2)C(=S)NC1c1ccc(Cl)cc1 (stereo not drawn) | . | . | - | - | . | . | .
COC(=O)c1cc2c(c3c4cc(F)ccc4n(S(=O)(=O)c4ccc(OC)cc4)c13)C(=O)N(Cc1ccccc1OC)C2 | . | . | - | - | . | . | .
Cc1ccc(OCCC(=O)OCC(=O)NCCc2ccccc2)cc1 | - | - | - | - | - | - | .
COc1cccc(/C=C/C(=O)OCC(=O)NC2CC2)c1 | 41 | - | - | - | - | - | 38
CC1CCCCC1NC(=O)COC(=O)c1ccc2c(c1)NC(=O)CS2 (stereo not drawn) | 86 | - | - | - | - | - | 77
COc1cccc(/C=C2\SC(=S)N(NS(=O)(=O)c3ccc(C)cc3)C2=O)c1OC | 33 | - | - | - | - | - | -
O=C(COC(=O)c1ccc2c(c1)OCCO2)NC1CCCCC1 | 87 | - | - | - | - | - | 77
O=C(Cn1c(=O)sc2ccccc21)Nc1ccc(O)cc1 | 31 | - | - | - | - | - | -
CC(C)c1ccc(NC(=O)COC(=O)C2CCCCC2)cc1 | 45 | - | - | - | - | - | -
O=C(COC(=O)/C=C/c1cccc(Br)c1)NC1CCCC1 | 66 | - | - | - | - | - | 59
Cc1ccc(NC(=O)COC(=O)c2cc(Cl)ccc2[N+](=O)[O-])cc1 | 56 | - | - | - | - | - | 38
Cc1cc(C(=O)O)ccc1-c1ccc(/C=C2\NC(=O)N(Cc3ccccc3Cl)C2=O)o1 | 33 | - | . | . | - | - | -
C/C=C/C(=O)OCC(=O)Nc1cc(-c2cc(C)c(C)cc2C)nn1-c1ccccc1 | 41 | - | - | - | - | - | 30
COc1ccccc1S(=O)(=O)Nc1cccc(S(=O)(=O)N2CCCC2)c1 | - | - | - | - | - | - | .
Cc1ccccc1S(=O)(=O)/N=C(/Nc1nc2ccccc2s1)c1ccccc1 | 36 | - | - | - | - | - | 30
Cc1cccc(NC(=O)Cc2nc(-c3c[nH]c(C(=O)N4CCCC4)c3)cs2)c1 | 35 | - | - | - | . | - | -
CC1CCC(NC(=O)c2cccc(S(=O)(=O)N3CCOCC3)c2)CC1 (stereo not drawn) | . | . | - | - | . | . | .
CCN(CC)S(=O)(=O)c1ccc(N2CCOCC2)c(NC(=O)Cc2cccc3ccccc23)c1 | 60 | - | - | - | - | - | 45
Cc1ccc(C(=O)N2O[C@]34C=C[C@]25C[C@@H](O)CC[C@]5(C)C3CC[C@]2(C)[C@@H]([C@H](C)/C=C/[C@H](C)C(C)C)CC[C@H]24)cc1 (stereo partly drawn) | . | . | - | - | . | . | .
COC(=O)C1=C(C)N(C)C(=NCc2ccc(C(F)(F)F)cc2)NC1c1cccc(Cl)c1 (stereo not drawn) | . | . | - | - | . | . | .
CCOC(=O)C1CCCN(S(=O)(=O)c2ccc(S(=O)(=O)N3CCCC3)cc2)C1 (stereo not drawn) | - | - | - | - | - | - | .
COC(=O)C1=C(C)N(Cc2ccccc2C(F)(F)F)C(=NCc2ccc(OC)cc2)NC1c1ccccc1C(F)(F)F (stereo not drawn) | . | . | - | - | . | . | .

Screening results from PubChem BioAssay.
